From ChEMBL document CHEMBL1132122, “Synthesis and antimalarial activity of 11 dispiro-1,2,4,5-tetraoxane analogues of WR 148999. 7,8,15,16-Tetraoxadispiro[5.2.5.2]hexadecanes substituted at the 1 and 10 positions with unsaturated and polar functional groups” (J Med Chem, 1999)

Legend:
Plasmodium falciparum [1] = assay: In vitro antimalarial activity against drug-sensitive Plasmodium falciparum NF54
Mus musculus [2] = assay: In vivo evaluation for antimalarial activity against Plasmodium berghei in terms of survival days when administered subcutaneously in mice (Mus musculus); format: functional
Summary of the method: (§1)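 P. berghei ANKA infection in Moro SPF mice, groups of three. Treatment was one 100 mg/kg dose on day 1 post-infection, dissolved or suspended in 3% ethanol plus 7% Tween 80, given orally or subcutaneously. Read-out is mean survival time in days, compared with an untreated control group.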

Mus musculus [3] = assay: In vivo evaluation for antimalarial activity against Plasmodium berghei in percentage when administered orally in mice (Mus musculus); format: functional; design: concentration or dose not given beside the values
Summary of the method: (§2)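 Moro SPF mice infected with P. berghei ANKA, three per group. A single 100 mg/kg dose in 3% ethanol/7% Tween 80 (solution or suspension) was given on day 1 post-infection, po or sc. Activity is percent reduction of parasitemia on day 3 post-infection versus untreated controls.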

Mus musculus [4] = assay: In vivo evaluation for antimalarial activity against Plasmodium berghei in percentage when administered subcutaneously in mice (Mus musculus); format: functional; design: concentration or dose not given beside the values
Summary of the method: as §2

Plasmodium falciparum [5] = assay: In vitro antimalarial activity against chloroquine-resistant Plasmodium falciparum K1; format: functional, organism-based
Summary of the method: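 Tritiated hypoxanthine uptake assay (modified Desjardins method) on P. falciparum asexual cultures, run on chloroquine-resistant K1 and drug-sensitive NF54 strains.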

Mus musculus [6] = assay: In vivo evaluation for antimalarial activity against Plasmodium berghei in terms of survival days when administered orally in mice (Mus musculus); format: functional
Summary of the method: as §1

Row | Compound | IC50 (Plasmodium falciparum [1]) [nM] | Survival (Mus musculus [2]) [days] | Activity (Mus musculus [3]) [%] | Activity (Mus musculus [4]) [%] | IC50 (Plasmodium falciparum [5]) [nM] | Survival (Mus musculus [6]) [days]
1 | COC[C@H]1CCCCC12OOC1(CCCC[C@H]1COC)OO2 (some centres not stated) | 16 | 24.7 | 18 | 100 | 15 | –
2 | CCOC(=O)C[C@H]1CCCCC12OOC1(CCCC[C@H]1CC(=O)OCC)OO2 (some centres not stated) | 6.5 | – | 0 | 0 | 6.2 | –
3 | O=C(O)CC[C@H]1CCCCC12OOC1(CCCC[C@H]1CCC(=O)O)OO2 (some centres not stated) | > 200 | – | – | – | > 200 | –
4 | OC[C@@H]1CCCCC12OOC1(CCCC[C@@H]1CO)OO2 (some centres not stated) | > 200 | – | – | – | > 200 | –
5 | CCOC(=O)CC[C@H]1CCCCC12OOC1(CCCC[C@H]1CCC(=O)OCC)OO2 (some centres not stated) | 16 | – | 0 | 0 | 14 | –
6 | O=C(O)C[C@H]1CCCCC12OOC1(CCCC[C@H]1CC(=O)O)OO2 (some centres not stated) | > 200 | – | – | – | > 200 | –
7 | c1ccc(COC[C@H]2CCCCC23OOC2(CCCC[C@H]2COCc2ccccc2)OO3)cc1 (some centres not stated) | 26 | – | 0 | 0 | 18 | –
8 | O=C(OC[C@H]1CCCCC12OOC1(CCCC[C@H]1COC(=O)c1ccccc1)OO2)c1ccccc1 (some centres not stated) | > 200 | – | – | – | > 200 | –
9 | c1ccc(C[C@H]2CCCCC23OOC2(CCCC[C@H]2Cc2ccccc2)OO3)cc1 (some centres not stated) | > 200 | – | – | – | > 200 | –
10 | C#CC[C@@H]1CCCCC12OOC1(CCCC[C@@H]1CC#C)OO2 (some centres not stated) | 13 | – | 0 | 9 | 13 | –
11 | C=CC[C@@H]1CCCCC12OOC1(CCCC[C@@H]1CC=C)OO2 (some centres not stated) | 23 | – | 93 | 15 | 19 | 7
12 | C[C@@H]1CC[C@H]2[C@@H](C)C(=O)O[C@@H]3O[C@@]4(C)CC[C@@H]1[C@]32OO4 [ARTEMISININ] | 12 | 14 | 98 | 100 | – | 7.3
13 | C[C@@H]1CCCCC12OOC1(CCCC[C@@H]1C)OO2 (some centres not stated) [WR-148999] | 39 | 27.7 | 99.7 | 100 | 28 | 7.7
